{
  "source": "ChEMBL document CHEMBL4387700",
  "about": "“A novel, potent, and orally bioavailable thiazole HCV NS5A inhibitor for the treatment of hepatitis C virus” (Eur J Med Chem, 2019)",
  "key": {"[1]": {"assay": "Toxicity in Beagle dog assessed as death at 0.1 mg/kg, iv", "format": "organism-based, Canis lupus familiaris", "conditions": "in vivo", "procedure,_shortened": "(§1)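 Male Beagle dogs, 9–10 months old, n = 3, were given a single intravenous (0.1 mg/kg) or oral (0.5 mg/kg) dose. The intravenous solution was in DMA/propylene glycol (20/80, v/v). Dose volume was set by pre-dose body weight. Blood was sampled up to 24 h. Deaths, body weight and clinical observations were recorded during the pharmacokinetic study.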"}, "[2]": {"assay": "Toxicity in Beagle dog assessed as effect on body weight at 0.5 mg/kg, po", "format": "organism-based, Canis lupus familiaris", "conditions": "in vivo", "procedure,_shortened": "as §1"}, "[3]": {"assay": "Cmax in Beagle dog at 0.5 mg/kg, po by HPLC-MS/MS analysis", "format": "ADME, organism-based, Canis lupus familiaris", "set-up": "dose 0.5 mg/kg, route oral", "conditions": "in vivo", "procedure,_shortened": "(§2)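 Male Beagle dogs, 9–10 months old, n = 3, dosed iv 0.1 mg/kg or orally 0.5 mg/kg. Blood was drawn at 0, 2, 5 (iv only), 15, 30 min and 1, 2, 4, 6, 8, 24 h and kept on ice. Plasma was assayed by HPLC-MS/MS, with non-compartmental analysis. The iv formulation was a solution in DMA/propylene glycol (20/80, v/v).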"}, "[4]": {"assay": "Toxicity in Beagle dog assessed as effect on clinical observations at 0.5 mg/kg, po", "format": "organism-based, Canis lupus familiaris", "conditions": "in vivo", "procedure,_shortened": "as §1"}, "[5]": {"assay": "Toxicity in Beagle dog assessed as death at 0.5 mg/kg, po", "format": "organism-based, Canis lupus familiaris", "conditions": "in vivo", "procedure,_shortened": "as §1"}, "[6]": {"assay": "AUC in Beagle dog at 0.1 mg/kg, iv by HPLC-MS/MS analysis", "format": "ADME, organism-based, Canis lupus familiaris", "conditions": "in vivo", "procedure,_shortened": "as §2"}, "[7]": {"assay": "Toxicity in Sprague-Dawley rat assessed as effect on clinical observations at 1 mg/kg, iv", "format": "organism-based", "conditions": "in vivo", "procedure,_shortened": "(§3)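 Male Sprague-Dawley rats, 330–380 g, 9–10 weeks old, n = 3, were quarantined 1 week and jugular-cannulated 1 day before dosing. They were fasted, then given a single intravenous (1.0 mg/kg; DMA/propylene glycol 20/80, v/v) or oral (5.0 mg/kg) dose. Deaths, body weight and clinical observations were monitored with blood sampling through 24 h.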"}, "[8]": {"assay": "Half life in Beagle dog at 0.5 mg/kg, po by HPLC-MS/MS analysis", "format": "ADME, organism-based, Canis lupus familiaris", "conditions": "in vivo", "procedure,_shortened": "as §2"}, "[9]": {"assay": "Half life in Sprague-Dawley rat at 5 mg/kg, po by HPLC-MS/MS analysis", "format": "ADME, organism-based", "conditions": "in vivo", "procedure,_shortened": "(§4)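 Male Sprague-Dawley rats, 330–380 g, 9–10 weeks old, n = 3, jugular-cannulated 1 day ahead and fasted. Dosed iv 1.0 mg/kg or orally 5.0 mg/kg. Cannula blood was drawn at 0, 2, 5 (iv only), 15, 30 min and 1, 2, 4, 6, 8, 24 h. Plasma was assayed by HPLC-MS/MS, with non-compartmental analysis. The iv vehicle was DMA/propylene glycol (20/80, v/v).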"}, "[10]": {"assay": "Half life in Beagle dog at 0.1 mg/kg, iv by HPLC-MS/MS analysis", "format": "ADME, organism-based, Canis lupus familiaris", "conditions": "in vivo", "procedure,_shortened": "as §2"}, "[11]": {"assay": "AUC in Sprague-Dawley rat at 1 mg/kg, iv by HPLC-MS/MS analysis", "format": "ADME, organism-based", "conditions": "in vivo", "procedure,_shortened": "as §4"}, "[12]": {"assay": "Cytotoxicity against human HuH7 cells assessed as reduction in cell viability by MTS assay", "format": "cell-based, Huh-7", "procedure,_shortened": "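Viability of Huh-7 cells was read by MTS assay.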"}, "[13]": {"assay": "Toxicity in Sprague-Dawley rat assessed as effect on body weight at 1 mg/kg, iv", "format": "organism-based", "conditions": "in vivo", "procedure,_shortened": "as §3"}, "[14]": {"assay": "Volume of distribution at steady state in Sprague-Dawley rat at 1 mg/kg, iv by HPLC-MS/MS analysis", "format": "ADME, organism-based", "conditions": "in vivo, read-out: Vdss", "procedure,_shortened": "as §4"}, "[15]": {"assay": "Cmax in Sprague-Dawley rat at 5 mg/kg, po by HPLC-MS/MS analysis", "format": "ADME, organism-based", "set-up": "dose 5 mg/kg, route oral", "conditions": "in vivo", "procedure,_shortened": "as §4"}, "[16]": {"assay": "Plasma clearance in Beagle dog at 0.1 mg/kg, iv by HPLC-MS/MS analysis", "format": "ADME, organism-based, Canis lupus familiaris", "procedure,_shortened": "as §2"}, "[17]": {"assay": "Oral bioavailability in Beagle dog at 0.5 mg/kg by HPLC-MS/MS analysis", "format": "ADME, organism-based, Canis lupus familiaris", "conditions": "in vivo", "procedure,_shortened": "as §2"}, "[18]": {"assay": "Toxicity in Beagle dog assessed as effect on body weight at 0.1 mg/kg, iv", "format": "organism-based, Canis lupus familiaris", "conditions": "in vivo", "procedure,_shortened": "as §1"}, "[19]": {"assay": "Toxicity in Sprague-Dawley rat assessed as death at 5 mg/kg, po", "format": "organism-based", "conditions": "in vivo", "procedure,_shortened": "as §3"}, "[20]": {"assay": "Volume of distribution at steady state in Beagle dog at 0.1 mg/kg, iv by HPLC-MS/MS analysis", "format": "ADME, organism-based, Canis lupus familiaris", "conditions": "in vivo, read-out: Vdss", "procedure,_shortened": "as §2"}, "[21]": {"biological_target": "T1, Nonstructural protein 5A (Hepatitis C virus) (UniProt Q5L478)", "T1 sequence (whole entry)": "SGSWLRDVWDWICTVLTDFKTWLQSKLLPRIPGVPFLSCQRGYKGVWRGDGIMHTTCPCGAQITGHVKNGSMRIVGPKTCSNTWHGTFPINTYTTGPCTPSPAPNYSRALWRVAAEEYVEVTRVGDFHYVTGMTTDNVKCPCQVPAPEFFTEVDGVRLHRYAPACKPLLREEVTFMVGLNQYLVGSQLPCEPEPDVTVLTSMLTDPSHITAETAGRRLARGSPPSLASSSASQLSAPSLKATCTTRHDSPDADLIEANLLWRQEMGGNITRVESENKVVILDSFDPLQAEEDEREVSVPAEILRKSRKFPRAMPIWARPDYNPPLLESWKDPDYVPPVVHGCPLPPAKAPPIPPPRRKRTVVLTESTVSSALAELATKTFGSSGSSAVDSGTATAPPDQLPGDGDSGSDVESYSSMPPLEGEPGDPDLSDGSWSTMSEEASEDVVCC", "assay": "Potency index, ratio of daclatasvir EC50 to test compound EC50 for inhibition of NS5A in HCV genotype 1b infected in human HuH7 replicon cells", "format": "cell-based", "conditions": "Hepatitis C virus subtype 1b"}, "[22]": {"assay": "Plasma clearance in Sprague-Dawley rat at 1 mg/kg, iv by HPLC-MS/MS analysis", "format": "ADME, organism-based", "procedure,_shortened": "as §4"}, "[23]": {"assay": "Tmax in Beagle dog at 0.5 mg/kg, po by HPLC-MS/MS analysis", "format": "ADME, organism-based, Canis lupus familiaris", "conditions": "in vivo", "procedure,_shortened": "as §2"}, "[24]": {"assay": "Toxicity in Sprague-Dawley rat assessed as effect on clinical observations at 5 mg/kg, po", "format": "organism-based", "conditions": "in vivo", "procedure,_shortened": "as §3"}, "[25]": {"assay": "Toxicity in Sprague-Dawley rat assessed as effect on body weight at 5 mg/kg, po", "format": "organism-based", "conditions": "in vivo", "procedure,_shortened": "as §3"}, "[26]": {"assay": "Half life in Sprague-Dawley rat at 1 mg/kg, iv by HPLC-MS/MS analysis", "format": "ADME, organism-based", "conditions": "in vivo", "procedure,_shortened": "as §4"}, "[27]": {"assay": "Toxicity in Sprague-Dawley rat assessed as death at 1 mg/kg, iv", "format": "organism-based", "conditions": "in vivo", "procedure,_shortened": "as §3"}, "[28]": {"assay": "Oral bioavailability in Sprague-Dawley rat at 5 mg/kg by HPLC-MS/MS analysis", "format": "ADME, organism-based", "conditions": "in vivo", "procedure,_shortened": "as §4"}, "[29]": {"assay": "Tmax in Sprague-Dawley rat at 5 mg/kg, po by HPLC-MS/MS analysis", "format": "ADME, organism-based", "conditions": "in vivo", "procedure,_shortened": "as §4"}, "[30]": {"assay": "AUC in Beagle dog at 0.5 mg/kg, po by HPLC-MS/MS analysis", "format": "ADME, organism-based, Canis lupus familiaris", "conditions": "in vivo", "procedure,_shortened": "as §2"}, "[31]": {"assay": "Toxicity in Beagle dog assessed as effect on clinical observations at 0.1 mg/kg, iv", "format": "organism-based, Canis lupus familiaris", "conditions": "in vivo", "procedure,_shortened": "as §1"}, "[32]": {"assay": "AUC in Sprague-Dawley rat at 5 mg/kg, po by HPLC-MS/MS analysis", "format": "ADME, organism-based", "conditions": "in vivo", "procedure,_shortened": "as §4"}},
  "data": [
    {"smiles": "O=C(N[C@@H](C(=O)N1CCC[C@H]1c1ncc(-c2ccc(-c3ccc(-c4cnc([C@@H]5CCCN5C(=O)[C@H](NC(=O)C5CC5)c5ccccc5)s4)cc3)cc2)s1)c1ccccc1)C1CC1", "values": [
      {"measurement": "Activity", "setting": "[1]", "result": "Non-Toxic"},
      {"measurement": "Activity", "setting": "[2]", "result": "Non-Toxic"},
      {"measurement": "Cmax", "setting": "[3]", "result": 94.9, "unit": "ng/mL"},
      {"measurement": "Activity", "setting": "[4]", "result": "Non-Toxic"},
      {"measurement": "Activity", "setting": "[5]", "result": "Non-Toxic"},
      {"measurement": "AUC", "setting": "[6]", "result": 1390, "unit": "ng·h/mL"},
      {"measurement": "Activity", "setting": "[7]", "result": "Non-Toxic"},
      {"measurement": "half-life", "setting": "[8]", "result": 21.4, "unit": "h"},
      {"measurement": "half-life", "setting": "[9]", "result": 20.4, "unit": "h"},
      {"measurement": "half-life", "setting": "[10]", "result": 19.2, "unit": "h"},
      {"measurement": "AUC", "setting": "[11]", "result": 16300, "unit": "ng·h/mL"},
      {"measurement": "CC50", "setting": "[12]", "result": "> 50", "unit": "µM"},
      {"measurement": "Activity", "setting": "[13]", "result": "Non-Toxic"},
      {"measurement": "Vd", "setting": "[14]", "result": 1.3, "unit": "L/kg"},
      {"measurement": "Cmax", "setting": "[15]", "result": 305, "unit": "ng/mL"},
      {"measurement": "clearance", "setting": "[16]", "result": 1.3, "unit": "mL/min/kg"},
      {"measurement": "bioavailability", "setting": "[17]", "result": 23.3, "unit": "%"},
      {"measurement": "Activity", "setting": "[18]", "result": "Non-Toxic"},
      {"measurement": "Activity", "setting": "[19]", "result": "Non-Toxic"},
      {"measurement": "Vd", "setting": "[20]", "result": 1.6, "unit": "L/kg"},
      {"measurement": "Ratio EC50", "setting": "[21]", "result": 3},
      {"measurement": "clearance", "setting": "[22]", "result": 1.1, "unit": "mL/min/kg"},
      {"measurement": "Tmax", "setting": "[23]", "result": 2.5, "unit": "h"},
      {"measurement": "Activity", "setting": "[24]", "result": "Non-Toxic"},
      {"measurement": "Activity", "setting": "[25]", "result": "Non-Toxic"},
      {"measurement": "half-life", "setting": "[26]", "result": 18.3, "unit": "h"},
      {"measurement": "Activity", "setting": "[27]", "result": "Non-Toxic"},
      {"measurement": "bioavailability", "setting": "[28]", "result": 22, "unit": "%"},
      {"measurement": "Tmax", "setting": "[29]", "result": 3.3, "unit": "h"},
      {"measurement": "AUC", "setting": "[30]", "result": 1620, "unit": "ng·h/mL"},
      {"measurement": "Activity", "setting": "[31]", "result": "Non-Toxic"},
      {"measurement": "AUC", "setting": "[32]", "result": 14500, "unit": "ng·h/mL"}
    ]}
  ]
}
